In brackets after ≈: the same amount, converted by molar mass. Square brackets hold non-standard residues; d marks the D form. Peptide text beside a SMILES is read from it.
Columns and labels:
Streptococcus pyogenes = experiment: Antimicrobial activity against Streptococcus pyogenes after 24 hrs by standard microtiter dilution method; type: functional
Streptococcus pneumoniae = experiment: Antimicrobial activity against Streptococcus pneumoniae after 24 hrs by standard microtiter dilution method; type: functional
Candida albicans = experiment: Antimicrobial activity against Candida albicans after 24 hrs by standard microtiter dilution method; type: functional
In short: (§1)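 Fungal MICs were determined by standard microtitre dilution, taken as the lowest peptide concentration inhibiting growth after 24 h incubation at 37 °C.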

Enterobacter cloacae = experiment: Antimicrobial activity against Enterobacter cloacae after 24 hrs by standard microtiter dilution method; type: functional
[1] = test system: Acinetobacter calcoaceticus; experiment: Antimicrobial activity against Acinetobacter calcoaceticus after 24 hrs by standard microtiter dilution method; type: functional
[2] = test system: Stenotrophomonas maltophilia; experiment: Antimicrobial activity against Stenotrophomonas maltophilia after 24 hrs by standard microtiter dilution method; type: functional
Enterococcus faecalis = experiment: Antimicrobial activity against Enterococcus faecalis after 24 hrs by standard microtiter dilution method; type: functional
[3] = test system: Staphylococcus epidermidis; experiment: Antimicrobial activity against Staphylococcus epidermidis after 24 hrs by standard microtiter dilution method; type: functional
Klebsiella pneumoniae = experiment: Antimicrobial activity against Klebsiella pneumoniae after 24 hrs by standard microtiter dilution method; type: functional
Corynebacterium jeikeium = experiment: Antimicrobial activity against Corynebacterium jeikeium after 24 hrs by standard microtiter dilution method; type: functional
Cryptococcus neoformans = experiment: Antimicrobial activity against Cryptococcus neoformans after 24 hrs by standard microtiter dilution method; type: functional; in short: as §1
Staphylococcus aureus = experiment: Antimicrobial activity against Staphylococcus aureus after 24 hrs by standard microtiter dilution method; type: functional
Serratia marcescens = experiment: Antimicrobial activity against Serratia marcescens after 24 hrs by standard microtiter dilution method; type: functional
Streptococcus mitis = experiment: Antimicrobial activity against Streptococcus mitis after 24 hrs by standard microtiter dilution method; type: functional
Escherichia coli = experiment: Antimicrobial activity against Escherichia coli after 24 hrs by standard microtiter dilution method; type: functional
[4] = Therapeutic index, ratio of hemolytic activity in human RBC to MIC for Enterobacter cloacae; details: human red blood cells (RBC), read-out: TI
Pseudomonas aeruginosa = experiment: Antimicrobial activity against Pseudomonas aeruginosa after 24 hrs by standard microtiter dilution method; type: functional

SMILES	MIC (Streptococcus pyogenes) [µg/mL]	MIC (Streptococcus pneumoniae) [µg/mL]	MIC (Candida albicans) [µg/mL]	MIC (Enterobacter cloacae) [µg/mL]	MIC [1] [µg/mL]	MIC [2] [µg/mL]	MIC (Enterococcus faecalis) [µg/mL]	MIC [3] [µg/mL]	MIC (Klebsiella pneumoniae) [µg/mL]	MIC (Corynebacterium jeikeium) [µg/mL]	MIC (Cryptococcus neoformans) [µg/mL]	MIC (Staphylococcus aureus) [µg/mL]	MIC (Serratia marcescens) [µg/mL]	MIC (Streptococcus mitis) [µg/mL]	MIC (Escherichia coli) [µg/mL]	selectivity ratio [4]	MIC (Pseudomonas aeruginosa) [µg/mL]
CC(C)C[C@@H]1NC(=O)[C@H](CCCCN)NC(=O)[C@H](C(C)C)NC(=O)[C@H](CCCCN)NC(=O)[C@H](CC(C)C)NC(=O)[C@@H]2CCCN2C(=O)[C@@H](Cc2ccc(O)cc2)NC(=O)[C@H](C(C)C)NC(=O)[C@H](CCCCN)NC(=O)[C@H](CCCCN)NC(=O)[C@H](C(C)C)NC(=O)[C@@H]2CCCN2C(=O)[C@@H](Cc2ccc(O)cc2)NC1=O (cyclo(KKV[dY]PLKVKL[dY]PV))	0.5 (≈ 0.321 µM)	0.5 (≈ 0.321 µM)	16 (≈ 10.3 µM)	128 (≈ 82.2 µM)	2 (≈ 1.28 µM)	16 (≈ 10.3 µM)	8 (≈ 5.14 µM)	2 (≈ 1.28 µM)									
CC(C)C[C@@H]1NC(=O)[C@H](CCCCN)NC(=O)[C@H](C(C)C)NC(=O)[C@@H]2CCCN2C(=O)[C@@H](Cc2ccc(O)cc2)NC(=O)[C@H](CC(C)C)NC(=O)[C@H](CCCCN)NC(=O)[C@H](C(C)C)NC(=O)[C@H](CCCCN)NC(=O)[C@H](CC(C)C)NC(=O)[C@H](CCCCN)NC(=O)[C@@H]2CCCN2C(=O)[C@@H](Cc2ccc(O)cc2)NC(=O)[C@H](CCCCN)NC(=O)[C@H](CCCCN)NC1=O (cyclo(VKLKK[dY]PKLKVKL[dY]P))			64 (≈ 35 µM)		2 (≈ 1.09 µM)		8 (≈ 4.38 µM)		8 (≈ 4.38 µM)	8 (≈ 4.38 µM)	64 (≈ 35 µM)	64 (≈ 35 µM)	256 (≈ 140 µM)	8 (≈ 4.38 µM)			
CC(C)C[C@@H]1NC(=O)[C@H](CCCCN)NC(=O)[C@H](C(C)C)NC(=O)[C@@H]2CCCN2C(=O)[C@@H](Cc2ccc(O)cc2)NC(=O)[C@H](CC(C)C)NC(=O)[C@H](CCCCN)NC(=O)[C@H](C(C)C)NC(=O)[C@H](CCCCN)NC(=O)[C@H](CC(C)C)NC(=O)[C@H](CCCCN)NC(=O)[C@@H]2CCCN2C(=O)[C@@H](Cc2ccc(O)cc2)NC(=O)[C@H](C(C)C)NC(=O)[C@H](CCCCN)NC1=O (cyclo(VKLKV[dY]PKLKVKL[dY]P)) [listing 1 of 2 here]	0.5 (≈ 0.278 µM)	0.5 (≈ 0.278 µM)			2 (≈ 1.11 µM)	4 (≈ 2.22 µM)	2 (≈ 1.11 µM)		8 (≈ 4.45 µM)	2 (≈ 1.11 µM)	1 (≈ 0.556 µM)	2 (≈ 1.11 µM)		0.5 (≈ 0.278 µM)			
CC(C)C[C@@H]1NC(=O)[C@H](CCCCN)NC(=O)[C@@H]2CCCN2C(=O)[C@@H](Cc2ccc(O)cc2)NC(=O)[C@H](CCCCN)NC(=O)[C@H](C(C)C)NC(=O)[C@H](CC(C)C)NC(=O)[C@H](CCCCN)NC(=O)[C@H](C(C)C)NC(=O)[C@@H]2CCCN2C(=O)[C@@H](Cc2ccc(O)cc2)NC(=O)[C@H](CC(C)C)NC(=O)[C@H](CCCCN)NC(=O)[C@H](C(C)C)NC(=O)[C@H](CCCCN)NC1=O (cyclo(VKLVK[dY]PKLKVKL[dY]P))				256 (≈ 142 µM)		8 (≈ 4.45 µM)	4 (≈ 2.22 µM)	16 (≈ 8.9 µM)	8 (≈ 4.45 µM)	1 (≈ 0.556 µM)		32 (≈ 17.8 µM)	256 (≈ 142 µM)	4 (≈ 2.22 µM)	16 (≈ 8.9 µM)		
CC(C)C[C@@H]1NC(=O)[C@H](CCCCN)NC(=O)[C@H](C(C)C)NC(=O)[C@@H]2CCCN2C(=O)[C@@H](Cc2ccc(O)cc2)NC(=O)[C@H](CC(C)C)NC(=O)[C@H](CCCCN)NC(=O)[C@H](C(C)C)NC(=O)[C@H](CCCCN)NC(=O)[C@@H]2CCCN2C(=O)[C@@H](Cc2ccc(O)cc2)NC(=O)[C@H](CCCCN)NC1=O (cyclo(KLK[dY]PKVKL[dY]PV))	2 (≈ 1.37 µM)	16 (≈ 11 µM)		256 (≈ 176 µM)	16 (≈ 11 µM)	128 (≈ 87.8 µM)	64 (≈ 43.9 µM)	64 (≈ 43.9 µM)	64 (≈ 43.9 µM)		16 (≈ 11 µM)	64 (≈ 43.9 µM)	256 (≈ 176 µM)				
CC(C)C[C@@H]1NC(=O)[C@H](CCCCN)NC(=O)[C@H](C(C)C)NC(=O)[C@@H]2CCCN2C(=O)[C@@H](Cc2ccc(O)cc2)NC(=O)[C@H](CC(C)C)NC(=O)[C@H](CCCCN)NC(=O)[C@H](C(C)C)NC(=O)[C@H](CCCCN)NC(=O)[C@H](CC(C)C)NC(=O)[C@H](CCCCN)NC(=O)[C@@H]2CCCN2C(=O)[C@@H](Cc2ccc(O)cc2)NC(=O)[C@H](C(C)C)NC(=O)[C@H](CCCCN)NC1=O (cyclo(VKLKV[dY]PKLKVKL[dY]P)) [listing 2 of 2 here]																2	
CC(C)C[C@@H]1NC(=O)[C@H](CCCCN)NC(=O)[C@H](C(C)C)NC(=O)[C@@H]2CCCN2C(=O)[C@@H](Cc2ccc(O)cc2)NC(=O)[C@H](CC(C)C)NC(=O)[C@H](CCCCN)NC(=O)[C@H](C(C)C)NC(=O)[C@H](CCCCN)NC(=O)[C@@H]2CCCN2C(=O)[C@@H](Cc2ccc(O)cc2)NC1=O		2 (≈ 1.5 µM)		256 (≈ 193 µM)	8 (≈ 6.02 µM)				32 (≈ 24.1 µM)	2 (≈ 1.5 µM)		16 (≈ 12 µM)	256 (≈ 193 µM)		64 (≈ 48.1 µM)		
CC(C)C[C@@H]1NC(=O)[C@H](CCCCN)NC(=O)[C@H](C(C)C)NC(=O)[C@@H]2CCCN2C(=O)[C@@H](Cc2ccc(O)cc2)NC(=O)[C@H](CC(C)C)NC(=O)[C@H](CCCCN)NC(=O)[C@H](C(C)C)NC(=O)[C@H](CCCCN)NC(=O)[C@H](CC(C)C)NC(=O)[C@H](CCCCN)NC(=O)[C@@H]2CCCN2C(=O)[C@@H](Cc2ccc(O)cc2)NC(=O)[C@H](CCCCN)NC(=O)[C@H](C(C)C)NC(=O)[C@H](CCCCN)NC1=O (cyclo(VKLKVK[dY]PKLKVKL[dY]P))		1 (≈ 0.519 µM)	64 (≈ 33.2 µM)	64 (≈ 33.2 µM)	2 (≈ 1.04 µM)		4 (≈ 2.08 µM)	2 (≈ 1.04 µM)			64 (≈ 33.2 µM)				4 (≈ 2.08 µM)		
CC(C)C[C@@H]1NC(=O)[C@H](CCCCN)NC(=O)[C@H](C(C)C)NC(=O)[C@H](CCCCN)NC(=O)[C@@H]2CCCN2C(=O)[C@@H](Cc2ccc(O)cc2)NC(=O)[C@H](CCCCN)NC(=O)[C@H](CCCCN)NC(=O)[C@H](C(C)C)NC(=O)[C@@H]2CCCN2C(=O)[C@@H](Cc2ccc(O)cc2)NC1=O (cyclo(VKK[dY]PKVKL[dY]P))		256 (≈ 190 µM)	256 (≈ 190 µM)	256 (≈ 190 µM)		256 (≈ 190 µM)	256 (≈ 190 µM)	256 (≈ 190 µM)	256 (≈ 190 µM)		128 (≈ 95.2 µM)	256 (≈ 190 µM)	256 (≈ 190 µM)	64 (≈ 47.6 µM)			256 (≈ 190 µM)
CC(C)C[C@@H]1NC(=O)[C@H](CCCCN)NC(=O)[C@H](C(C)C)NC(=O)[C@@H]2CCCN2C(=O)[C@@H](Cc2ccc(O)cc2)NC(=O)[C@H](CC(C)C)NC(=O)[C@H](CCCCN)NC(=O)[C@H](C(C)C)NC(=O)[C@@H]2CCCN2C(=O)[C@@H](Cc2ccc(O)cc2)NC(=O)[C@H](CCCCN)NC1=O (cyclo(VKLK[dY]PVKL[dY]P))		8 (≈ 6.02 µM)		256 (≈ 193 µM)	8 (≈ 6.02 µM)	64 (≈ 48.1 µM)	32 (≈ 24.1 µM)		64 (≈ 48.1 µM)	2 (≈ 1.5 µM)	32 (≈ 24.1 µM)	64 (≈ 48.1 µM)			64 (≈ 48.1 µM)		256 (≈ 193 µM)
CC(C)C[C@@H]1NC(=O)[C@H](CCCCN)NC(=O)[C@H](C(C)C)NC(=O)[C@@H]2CCCN2C(=O)[C@@H](Cc2ccc(O)cc2)NC(=O)[C@H](CC(C)C)NC(=O)[C@H](CCCCN)NC(=O)[C@H](C(C)C)NC(=O)[C@H](CCCCN)NC(=O)[C@H](CC(C)C)NC(=O)[C@@H]2CCCN2C(=O)[C@@H](Cc2ccc(O)cc2)NC(=O)[C@H](C(C)C)NC1=O	0.5 (≈ 0.324 µM)	0.5 (≈ 0.324 µM)	32 (≈ 20.8 µM)	256 (≈ 166 µM)	4 (≈ 2.59 µM)	32 (≈ 20.8 µM)	4 (≈ 2.59 µM)	4 (≈ 2.59 µM)		4 (≈ 2.59 µM)		4 (≈ 2.59 µM)	256 (≈ 166 µM)	1 (≈ 0.649 µM)	64 (≈ 41.5 µM)		256 (≈ 166 µM)
CC(C)C[C@@H]1NC(=O)[C@H](CCCCN)NC(=O)[C@H](C(C)C)NC(=O)[C@@H]2CCCN2C(=O)[C@@H](Cc2ccc(O)cc2)NC(=O)[C@H](CC(C)C)NC(=O)[C@H](CCCCN)NC(=O)[C@H](C(C)C)NC(=O)[C@H](CCCCN)NC(=O)[C@H](CC(C)C)NC(=O)[C@@H]2CCCN2C(=O)[C@@H](Cc2ccc(O)cc2)NC(=O)[C@H](CCCCN)NC1=O (cyclo(VKLK[dY]PLKVKL[dY]P))							4 (≈ 2.55 µM)		8 (≈ 5.09 µM)	2 (≈ 1.27 µM)		4 (≈ 2.55 µM)		0.5 (≈ 0.318 µM)	16 (≈ 10.2 µM)		

From ChEMBL document CHEMBL1153373, “Effect of ring size on conformation and biological activity of cyclic cationic antimicrobial peptides” (J Med Chem, 2009)
